In ChEMBL document CHEMBL4425108, “A Selective and Slowly Reversible Inhibitor of l-Type Amino Acid Transporter 1 (LAT1) Potentiates Antiproliferative Drug Efficacy in Cancer Cells” (J Med Chem, 2016):

Tests used:
[1] = system: MCF7; assay: Antiproliferative activity against human MCF7 cells assessed as reduction in cell viability at 25 measured after 72 hrs by resazurin dye-based fluorimetric analysis; type: functional
How it was run: (§1)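 MCF-7 cells were seeded at 2 × 10^4 cells/well on collagen-coated plates and treated one day later. Agents were given alone or combined (25 or 100 µM with 100 µM partner drug) in growth medium for 3 days. Viability was read daily by resazurin fluorescence (ex 560/em 590 nm) and expressed relative to untreated controls.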

[2] = Unbound AUC (0 to 480 mins) in mouse heart at 23 umol/kg, ip administered as bolus by LC-MS analysis; type: ADME, organism-based; conditions: in vivo
How it was run: (§2)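 Male mice (25 ± 5 g) dosed i.p. as a bolus at 23 µmol/kg in DMSO/hydroxypropyl-β-cyclodextrin/saline vehicle, sampled at time points 10–480 min; plasma and tissue homogenates (1:3 water) analysed by LC-MS. […] Mean ± SEM.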

[3] = molecular target: T1, Large neutral amino acids transporter small subunit 1 (Homo sapiens, UniProt Q01650); assay: Drug uptake in human MCF7 cells assessed as LAT1 mediated drug transport per mg of protein at 100 uM measured 5 mins after cold wash by HPLC analysis; type: ADME, cell-based; conditions: mcf7, 5 min
T1 sequence (Q01650 whole entry): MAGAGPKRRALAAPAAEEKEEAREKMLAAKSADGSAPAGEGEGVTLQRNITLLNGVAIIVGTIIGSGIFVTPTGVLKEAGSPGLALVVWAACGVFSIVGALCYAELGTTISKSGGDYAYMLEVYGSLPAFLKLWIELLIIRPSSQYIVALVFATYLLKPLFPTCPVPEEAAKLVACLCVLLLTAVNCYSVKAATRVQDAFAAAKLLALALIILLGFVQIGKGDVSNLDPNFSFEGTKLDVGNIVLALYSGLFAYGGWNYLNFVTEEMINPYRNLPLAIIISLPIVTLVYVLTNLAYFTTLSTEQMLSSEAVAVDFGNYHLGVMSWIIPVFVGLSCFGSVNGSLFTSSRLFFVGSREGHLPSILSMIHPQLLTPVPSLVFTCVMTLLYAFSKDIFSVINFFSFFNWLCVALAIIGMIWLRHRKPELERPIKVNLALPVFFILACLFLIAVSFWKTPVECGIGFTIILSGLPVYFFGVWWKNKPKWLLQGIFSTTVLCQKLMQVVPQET
How it was run: (§3)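 MCF-7 monolayers were incubated with 100 µM compound in HBSS at 37 °C for 5 or 30 min. Cells got three washes with ice-cold or warm (37 °C) HBSS; in the warm 30 min arm they were washed after 5 min and again after 30 min. Lysates (0.1 M NaOH) were quantified by HPLC-UV against a spiked lysate standard curve and normalised to protein (Bio-Rad assay).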

[4] = fCmax in mouse prostate at 23 umol/kg, ip administered as bolus by LC-MS analysis; type: ADME, organism-based, Prostate gland; conditions: in vivo; how it was run: as §2
[5] = molecular target: T1, Large neutral amino acids transporter small subunit 1; assay: Drug uptake in human MCF7 cells assessed as LAT1 mediated drug transport per mg of protein at 100 uM measured 30 mins after cold wash by HPLC analysis; type: ADME, cell-based; conditions: mcf7, 0.5 h; how it was run: as §3
[6] = Fraction unbound in mouse kidney at 23 umol/kg, ip administered as bolus by LC-MS analysis; type: ADME, organism-based
How it was run: (§4)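 Unbound fraction was measured by equilibrium dialysis at 100 µM in mouse plasma and in brain, liver, kidney, heart and prostate homogenates.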

[7] = fCmax in mouse plasma at 23 umol/kg, ip administered as bolus by LC-MS analysis; type: ADME, organism-based; conditions: in vivo; how it was run: as §2
[8] = molecular target: T2, Large neutral amino acids transporter small subunit 2 (Homo sapiens) (UniProt Q9UHI5); assay: Competitive inhibition of [14C]-L-alanine uptake at LAT2 in human MCF7 cells at 100 uM preincubated for 10 mins followed by addition of substrate measured during 5 mins by liquid scintillation counting; type: cell-based
T2 sequence (whole entry): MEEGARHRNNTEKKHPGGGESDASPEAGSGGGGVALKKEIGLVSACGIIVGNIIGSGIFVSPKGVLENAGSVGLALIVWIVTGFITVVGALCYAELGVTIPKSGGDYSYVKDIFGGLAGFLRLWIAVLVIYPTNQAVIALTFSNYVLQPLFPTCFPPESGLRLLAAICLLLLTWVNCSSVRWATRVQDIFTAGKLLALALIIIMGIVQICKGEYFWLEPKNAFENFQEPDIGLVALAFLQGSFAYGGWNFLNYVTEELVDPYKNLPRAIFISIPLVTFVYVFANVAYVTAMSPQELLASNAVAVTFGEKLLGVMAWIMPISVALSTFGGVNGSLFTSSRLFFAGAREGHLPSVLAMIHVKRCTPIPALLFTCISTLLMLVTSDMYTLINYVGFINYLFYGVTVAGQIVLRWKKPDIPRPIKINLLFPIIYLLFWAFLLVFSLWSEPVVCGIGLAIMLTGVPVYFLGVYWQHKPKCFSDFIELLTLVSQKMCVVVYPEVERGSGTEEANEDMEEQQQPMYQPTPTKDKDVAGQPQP
How it was run: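 MCF-7 cells were seeded at 1 × 10^5 cells/well and used one day later. Cells were washed and pre-incubated 10 min at 37 °C in HEPES-buffered HBSS (choline chloride, pH 7.4). Uptake of 10.0 µM [14C]-L-alanine ran 5 min at 37 °C with test agent (1–1000 µM) or DMSO blank. Cells were then given three ice-cold washes, lysed in 0.1 M NaOH and counted by liquid scintillation; n=3.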

[9] = Fraction unbound in mouse heart at 23 umol/kg, ip administered as bolus by LC-MS analysis; type: ADME, organism-based; how it was run: as §4
[10] = system: Mus musculus; assay: Binding affinity to LAT1 in mouse brain assessed as inhibition of [14C]-L-leucine uptake at 23 umol/kg, ip measured post perfusion with [14C]-L-leucine; type: functional, organism-based; conditions: TDE = time-dependent effect
How it was run: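 Mice under ketamine/xylazine anaesthesia had the right common carotid artery cannulated. Brains were perfused at 37 °C, 2.5 mL/min, for 30 s with 0.157 µM [14C]-L-leucine, then 2 s with analyte-free buffer at 4 °C. Perfusion took place 10 or 180 min after 23 µmol/kg i.p. dosing.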

[11] = system: MCF7; assay: Antiproliferative activity against human MCF7 cells assessed as reduction in cell viability at 100 measured after 72 hrs by resazurin dye-based fluorimetric analysis; type: functional; how it was run: as §1
[12] = fCmax in mouse kidney at 23 umol/kg, ip administered as bolus by LC-MS analysis; type: ADME, organism-based; conditions: in vivo; how it was run: as §2
[13] = AUC (0 to 480 min) in mouse liver at 23 umol/kg, ip administered as bolus by LC-MS analysis; type: ADME, organism-based; set-up: dose 23 umol/kg, time < 8 hr, route intraperitoneal; conditions: in vivo, 8 h
How it was run: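 Male adult mice (25 ± 5 g) given a single i.p. bolus at 23 µmol/kg. The dosing solution was 1.36 mM in 10% (v/v) DMSO, 20% (w/v) hydroxypropyl-β-cyclodextrin and 0.9% NaCl. Animals were decapitated at seven time points from 10 to 480 min. Plasma and tissues were acetonitrile-precipitated with repaglinide internal standard and analysed by LC-MS. Parameters were derived from concentration–time data, mean ± SEM (n=3).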

[14] = Terminal half life in mouse plasma at 23 umol/kg, ip administered as bolus by LC-MS analysis; type: ADME, organism-based; conditions: read-out: beta t1/2
How it was run: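 Adult male mice (25 ± 5 g) given a single i.p. bolus of 23 µmol/kg, dosing solution 1.36 mM in 10% (v/v) DMSO, 20% (w/v) hydroxypropyl-β-cyclodextrin, 0.9% NaCl in water. Decapitation at time points 10–480 min; plasma, brain, liver, prostate, kidney, heart collected. Acetonitrile precipitation with repaglinide internal standard, LC-MS (ESI positive). tmax and t½β taken from concentration-time data; mean ± SEM, n=3.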

[15] = system: MCF7; assay: Antiproliferative activity against human MCF7 cells assessed as reduction in cell viability at 100 measured after 48 hrs by resazurin dye-based fluorimetric analysis; type: functional; how it was run: as §1
[16] = molecular target: T1, Large neutral amino acids transporter small subunit 1; assay: Inhibition of LAT1 in human MCF7 cells assessed as potentiation of bestatin-induced antiproliferative activity by measuring reduction in cell viability at 25 uM measured after 72 hrs by resazurin dye-based fluorimetric analysis
How it was run: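 MCF-7 cells seeded 2 × 10^4/well on collagen-coated plates, treated one day later in growth medium with inhibitor (25 or 100 µM) plus bestatin or cisplatin (100 µM) for up to 3 days. Viability read daily by resazurin fluorescence (ex 560/em 590 nm). Viability is treated relative to untreated control. Mean ± SD, n=3.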

[17] = Unbound AUC (0 to 480 mins) in mouse kidney at 23 umol/kg, ip administered as bolus by LC-MS analysis; type: ADME, organism-based; conditions: in vivo; how it was run: as §2

fAUC [2]: 4 nmol/g/min | Drug uptake [3]: 2.8 nmol/mg | fCmax [4]: 0.34 nmol/g | Drug uptake [5]: 2.63 nmol/mg | fraction unbound [6]: 0.0166 | fCmax [7]: 0.19 nmol/mL | inhibition [8]: 3.93% | fraction unbound [9]: 0.0162 | Activity [10]: Tde | fCmax [12]: 0.37 nmol/g | AUC [13]: 1930 nmol/g/min | half-life [14]: 44.9 min | fAUC [17]: 23.7 nmol/g/min
Structure (SMILES): CNC(=O)COc1ccc(-c2c(C#N)c(NC(=O)c3cccc(C[C@H](N)C(=O)O)c3)n3c(nc4ccccc43)c2C#N)cc1
Activity [1]: 34.8% | Activity [11]: 47.7% | Activity [15]: 14.8% | Activity [16]: 52.6%
